ChEMBL document CHEMBL4118175, “Anti-allergic inflammatory components from Sanguisorba officinalis L” (Bioorg Med Chem Lett, 2018)
Activity calls are given as the source filed them.

What was measured:
RBL-2H3 [1] = experiment: Anti-inflammatory activity in PMA/A23187-stimulated rat RBL2H3 cells assessed as reduction of beta-hexosaminidase secretion preincubated for 1 hr followed by PMA/A23187 stimulation for 1 hr using 4-nitrophenyl-N-acetyl-beta-D-glucosaminide substrate; assay type: functional, cell-based
Outline: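 After overnight plating, cells pretreated 1 h then stimulated with 30 ng/mL PMA plus 350 ng/mL A23187 for 1 h; supernatants collected for β-hexosaminidase detection; triplicate, mean ± SEM.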

RBL-2H3 [2] = experiment: Cytotoxicity against rat RBL2H3 cells at 5 and 20 uM after 24 hrs by MTS assay; assay type: cell-based; conditions: rbl-2h3, 24 h
Outline: (§1)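 RBL-2H3 (seeded overnight) or RAW264.7 cells exposed to 5 and 20 µM samples for 24 h; viability by MTS; three independent experiments, mean ± SEM.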

RAW264.7 [3] = experiment: Cytotoxicity against mouse RAW264.7 cells at 5 and 20 uM after 24 hrs by MTS assay; assay type: cell-based; conditions: raw264.7, 24 h; outline: as §1
RAW264.7 [4] = experiment: Anti-inflammatory activity in mouse RAW264.7 cells assessed as inhibition of LPS-induced TNF-alpha production at 20 uM preincubated for 2 hrs followed by LPS addition measured after 24 hrs by ELISA; assay type: functional, cell-based
Outline: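 Cells pretreated 2 h with compounds (20 µM) before LPS (500 ng/mL) for 24 h; supernatant TNF-α by ELISA kit; triplicate, mean ± SEM.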

RBL-2H3 [5] = experiment: Anti-inflammatory activity in PMA/A23187-stimulated rat RBL2H3 cells assessed as reduction of IL4 secretion preincubated for 2 hrs followed by PMA/A23187 stimulation for 18 hrs by ELISA; assay type: functional, cell-based
Outline: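 Cells plated overnight, pretreated 2 h, then stimulated with 30 ng/mL PMA plus 350 ng/mL A23187 for 18 h; supernatant IL-4 by ELISA kit; triplicate, mean ± SEM.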

RBL-2H3 [6] = experiment: Anti-inflammatory activity in IgE sensitized and DNP-BSA-stimulated rat RBL2H3 cells assessed as reduction of IL4 secretion preincubated for 2 hrs followed by DNP-BSA stimulation for 18 hrs by ELISA; assay type: functional, cell-based
Outline: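 IgE-sensitized cells (overnight, 37 °C) pretreated with compounds 2 h, then challenged with 1 µg/mL DNP-BSA for 18 h; IL-4 in supernatant quantified by ELISA kit. Cells seeded in 48-well plates overnight; triplicate, mean ± SEM.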

[7] = molecular target: Transcription factor p65 (Mus musculus) (UniProt Q04207); experiment: Inhibition of NFkappaB nuclear translocation in LPS-stimulated mouse RAW264.7 cells at 20 uM pretreated for 2 hrs followed by LPS-induction by DAPI-staining based immunofluorescence microscopic method; assay type: cell-based
Sequence of Transcription factor p65 (Mus musculus) (Q04207 whole entry): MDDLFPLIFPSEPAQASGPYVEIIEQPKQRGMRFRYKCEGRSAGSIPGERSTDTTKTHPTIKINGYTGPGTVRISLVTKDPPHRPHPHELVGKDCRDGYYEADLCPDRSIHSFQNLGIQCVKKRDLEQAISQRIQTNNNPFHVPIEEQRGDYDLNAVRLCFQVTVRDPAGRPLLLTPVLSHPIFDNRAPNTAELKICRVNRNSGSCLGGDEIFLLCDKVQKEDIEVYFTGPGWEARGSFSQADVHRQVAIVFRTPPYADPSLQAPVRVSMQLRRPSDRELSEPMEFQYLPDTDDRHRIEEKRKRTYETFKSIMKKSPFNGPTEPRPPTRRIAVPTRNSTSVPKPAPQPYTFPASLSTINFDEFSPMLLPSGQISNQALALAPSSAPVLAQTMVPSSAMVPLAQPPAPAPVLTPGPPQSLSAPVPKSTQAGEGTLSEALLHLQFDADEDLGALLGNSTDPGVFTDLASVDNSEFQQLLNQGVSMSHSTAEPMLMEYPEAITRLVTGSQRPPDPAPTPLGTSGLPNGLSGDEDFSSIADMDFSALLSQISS
Outline: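 Cells in eight-well glass chambers preincubated 2 h with samples (20 µM) or Bay 11-7082 before LPS 1 µg/mL; immunostaining with polyclonal anti-p65 and Alexa Fluor 488 secondary to view nuclear translocation.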

RAW264.7 [8] = experiment: Anti-inflammatory activity in mouse RAW264.7 cells assessed as inhibition of LPS-induced nitric oxide production preincubated for 2 hrs followed by LPS addition measured after 24 hrs by Griess method; assay type: functional, cell-based
Outline: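 Following 2 h sample pretreatment, LPS added for 24 h; supernatant NO read with Griess reagent; triplicate, mean ± SEM.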

[9] = molecular target: Transcription factor p65 (Homo sapiens) (UniProt Q04206); experiment: Inhibition of PMA-induced NFkappaB P65 activation (unknown origin) expressed in human HEK293T cells transfected with pNF-kappaB-SEAP preincubated for 2 hrs followed by PMA stimulation measured after overnight incubation by NFkappaB reporter gene assay; assay type: cell-based
Sequence of Transcription factor p65 (Homo sapiens) (Q04206 whole entry): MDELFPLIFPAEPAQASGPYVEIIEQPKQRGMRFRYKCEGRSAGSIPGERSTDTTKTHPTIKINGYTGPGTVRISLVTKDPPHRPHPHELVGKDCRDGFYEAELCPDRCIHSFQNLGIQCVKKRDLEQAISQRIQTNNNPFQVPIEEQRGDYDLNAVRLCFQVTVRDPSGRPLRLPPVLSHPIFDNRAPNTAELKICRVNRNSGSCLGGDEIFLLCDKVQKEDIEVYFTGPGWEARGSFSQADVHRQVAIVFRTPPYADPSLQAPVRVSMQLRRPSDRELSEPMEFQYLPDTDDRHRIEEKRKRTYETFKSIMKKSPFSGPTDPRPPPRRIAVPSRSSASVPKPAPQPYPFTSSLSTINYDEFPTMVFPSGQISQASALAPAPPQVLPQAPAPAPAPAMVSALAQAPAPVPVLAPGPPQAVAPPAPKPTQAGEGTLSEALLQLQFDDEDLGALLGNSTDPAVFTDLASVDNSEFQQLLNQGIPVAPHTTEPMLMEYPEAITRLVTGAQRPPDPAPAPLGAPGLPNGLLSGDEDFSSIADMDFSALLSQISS
Outline: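 293T cells carrying pNFκB-SEAP reporter plasmid, pretreated with samples then PMA-stimulated; NF-κB transcription read as SEAP; triplicate, mean ± SEM.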

RAW264.7 [10] = experiment: Anti-inflammatory activity in mouse RAW264.7 cells assessed as reduction in LPS-stimulated iNOS protein expression at 20 uM preincubated for 2 hrs followed by LPS addition measured after 18 hrs by Western blot analysis; assay type: functional, cell-based
Outline: (§2)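 Pretreatment 2 h with samples (20 µM) then LPS 200 ng/mL for 18 h; COX-2 and iNOS protein by Western blot.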

RAW264.7 [11] = experiment: Anti-inflammatory activity in mouse RAW264.7 cells assessed as reduction in LPS-stimulated COX2 protein expression at 20 uM preincubated for 2 hrs followed by LPS addition measured after 18 hrs by Western blot analysis; assay type: functional, cell-based; outline: as §2

C[C@@H]1CC[C@]2(C(=O)O[C@@H]3O[C@H](CO)[C@@H](O)[C@H](O)[C@H]3O)CC[C@]3(C)C(=CC[C@@H]4[C@@]5(C)C[C@@H](O)[C@@H](O)C(C)(C)[C@@H]5CC[C@]43C)[C@@H]2[C@]1(C)O
Non-Toxic: Activity (RBL-2H3 [2]) | Activity (RAW264.7 [3])
active: Activity (RBL-2H3 [1]) | Activity (RAW264.7 [4]) | Activity (RBL-2H3 [5]) Dose-dependent effect | Activity (RBL-2H3 [6]) Dose-dependent effect

Cc1ccc(S(=O)(=O)/C=C/C#N)cc1
active: NFkappaB nuclear translocation inhibition (qualitative call) [7]

C[C@@H]1CC[C@]2(C(=O)O)CC[C@]3(C)C(=CC[C@@H]4[C@@]5(C)CC[C@H](O[C@@H]6OC[C@H](O)[C@H](O)[C@H]6O)C(C)(C)[C@@H]5CC[C@]43C)[C@@H]2[C@]1(C)O
active: Activity (RBL-2H3 [1]) | NFkappaB nuclear translocation inhibition (qualitative call) [7] | Activity (RAW264.7 [8]) | Activity (RAW264.7 [4]) | inhibition [9] Dose-dependent effect | Activity (RBL-2H3 [5]) Dose-dependent effect | Activity (RBL-2H3 [6]) Dose-dependent effect
Non-Toxic: Activity (RBL-2H3 [2]) | Activity (RAW264.7 [3])

CC1=C2C3=CC[C@@H]4[C@@]5(C)CC[C@H](O[C@@H]6OC[C@H](O)[C@H](O)[C@H]6O)C(C)(C)[C@@H]5CC[C@@]4(C)[C@]3(C)CC[C@@]2(C(=O)O[C@@H]2O[C@H](CO)[C@@H](O)[C@H](O)[C@H]2O)CC[C@H]1C
Non-Toxic: Activity (RBL-2H3 [2]) | Activity (RAW264.7 [3])
active: Activity (RBL-2H3 [1]) | NFkappaB nuclear translocation inhibition (qualitative call) [7] | Activity (RAW264.7 [8]) | Activity (RAW264.7 [10]) | Activity (RAW264.7 [4]) | inhibition [9] Dose-dependent effect | Activity (RBL-2H3 [5]) Dose-dependent effect | Activity (RAW264.7 [11]) | Activity (RBL-2H3 [6]) Dose-dependent effect

CC(CCCC(C)(C)O)CCO[C@@H]1O[C@H](CO[C@@H]2O[C@@H](CO)[C@H](O)[C@H]2O)[C@@H](O)[C@H](O)[C@H]1O (stereo not given in full)
active: Activity (RBL-2H3 [1]) | NFkappaB nuclear translocation inhibition (qualitative call) [7] | Activity (RAW264.7 [8]) | Activity (RAW264.7 [10]) | Activity (RAW264.7 [4]) | inhibition [9] Dose-dependent effect | Activity (RBL-2H3 [5]) Dose-dependent effect | Activity (RAW264.7 [11]) | Activity (RBL-2H3 [6]) Dose-dependent effect
Non-Toxic: Activity (RBL-2H3 [2]) | Activity (RAW264.7 [3])

C=CCc1ccc(O[C@@H]2O[C@H](CO[C@@H]3OC[C@@H](O)[C@H](O)[C@H]3O)[C@@H](O)[C@H](O)[C@H]2O)cc1
Non-Toxic: Activity (RBL-2H3 [2]) | Activity (RAW264.7 [3])
active: Activity (RBL-2H3 [1]) | Activity (RAW264.7 [8]) | Activity (RAW264.7 [10]) | Activity (RAW264.7 [4]) | Activity (RBL-2H3 [5]) Dose-dependent effect | Activity (RAW264.7 [11]) | Activity (RBL-2H3 [6]) Dose-dependent effect

COc1cc2c(=O)oc3c(OC)c(OC)cc4c(=O)oc(c1O)c2c34
Toxic: Activity (RBL-2H3 [2]) | Activity (RAW264.7 [3])

Cc1ccc(-c2cc(C(F)(F)F)nn2-c2ccc(S(N)(=O)=O)cc2)cc1
active: Activity (RAW264.7 [11])
